Results published in ChEMBL document CHEMBL1944571, “A bright approach to the immunoproteasome: development of LMP2/β1i-specific imaging probes” (Bioorg Med Chem, 2012).
The source made the active and inactive calls. The calls are words filed in the database; no cut-off is given here.

Tests used:
[1] = target: T1, Proteasome subunit beta type-9 (Homo sapiens) (UniProt P28065); experiment: Binding affinity to LMP2/beta1i in human PC3 cells after 4 hrs using typhoon imaging by gel fluorescence assay; format: cell-based; details: PC-3
T1 sequence (whole entry): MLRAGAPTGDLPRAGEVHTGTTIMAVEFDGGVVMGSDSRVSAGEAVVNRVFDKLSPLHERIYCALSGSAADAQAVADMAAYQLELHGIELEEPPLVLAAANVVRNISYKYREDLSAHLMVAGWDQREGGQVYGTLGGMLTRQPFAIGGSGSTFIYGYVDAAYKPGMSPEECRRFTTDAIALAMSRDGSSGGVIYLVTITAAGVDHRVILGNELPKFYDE
Method in brief: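 PC-3 cells were treated with probe or DMSO vehicle for 4 h, with an epoxomicin control. Cells were washed in HBSS and lysed on ice for 1 h in NP-40/Triton X-100 buffer with protease inhibitors. Equal protein was run on 12% SDS-PAGE after denaturing at 100°C, and gels were scanned for fluorescence (λex 635 nm, λem 665 nm).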

[2] = target: T1, Proteasome subunit beta type-9 (Homo sapiens); experiment: Binding affinity to LMP2/beta1i in human PC3 cells at 30 uM after 4 hrs by fluorescence microscopy analysis in presence of UK101-Lys-Cbz treated 1.5 hrs before compound treatment; format: cell-based; details: PC-3
[3] = target: T1, Proteasome subunit beta type-9 (Homo sapiens); experiment: Binding affinity to LMP2/beta1i in human PC3 cells at 30 uM after 4 hrs by gel-fluorescence assay in presence of UK101 treated 1.5 hrs before compound treatment; format: cell-based; details: PC-3
Method in brief: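 PC-3 cells were pretreated for 1.5 h with DMSO or 1 μM competitor, then given 30 μM fluorescent probe for a further 4 h. Cells were washed, lysed, resolved by SDS-PAGE, and gels were imaged for in-gel fluorescence (λex 635 nm, λem 665 nm).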

[4] = target: T1, Proteasome subunit beta type-9 (Homo sapiens); experiment: Binding affinity to LMP2/beta1i in human PC3 cells at 15 uM after 4 hrs by fluorescence microscopy analysis in presence of UK101 treated 1.5 hrs before compound treatment; details: PC-3
[5] = target: T1, Proteasome subunit beta type-9 (Homo sapiens); experiment: Effect on LMP2/beta1i cellular distribution in human PC3 cells after 4 hrs by fluorescence microscopy analysis in presence of UK101 treated 1.5 hrs before compound treatment; format: cell-based; details: PC-3
Method in brief: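 PC-3 cells were grown on coverslips for 24–48 h, pretreated for 1.5 h with DMSO or 5 μM competitor, then given 15 μM probe for 4 h. Cells were washed, fixed in 4% paraformaldehyde, permeabilized with 0.2% Triton, and blocked. Where indicated, cells were stained with anti-LMP2 antibody, mounted with DAPI, and imaged by fluorescence microscopy, with intensity normalized to control.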

[6] = target: T1, Proteasome subunit beta type-9 (Homo sapiens); experiment: Binding affinity to LMP2/beta1i in human PC3 cells at 30 uM after 4 hrs by gel-fluorescence assay in presence of UK101-Lys-Cbz treated 1.5 hrs before compound treatment; format: cell-based; details: PC-3
Method in brief: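 PC-3 cells were pretreated for 1.5 h with DMSO or 20 μM competitor, then incubated with 30 μM fluorescent probe for a further 4 h. Lysates were resolved by SDS-PAGE, and gels were imaged for in-gel fluorescence (λex 635 nm, λem 665 nm).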

[7] = target: T2, Proteasome subunit beta type-8 (Mus musculus) (UniProt P28063); experiment: Binding affinity to LMP7/beta5i in mouse EL4 cells at 10 uM after 1.5 hrs by Western blotting; format: cell-based
T2 sequence (whole entry): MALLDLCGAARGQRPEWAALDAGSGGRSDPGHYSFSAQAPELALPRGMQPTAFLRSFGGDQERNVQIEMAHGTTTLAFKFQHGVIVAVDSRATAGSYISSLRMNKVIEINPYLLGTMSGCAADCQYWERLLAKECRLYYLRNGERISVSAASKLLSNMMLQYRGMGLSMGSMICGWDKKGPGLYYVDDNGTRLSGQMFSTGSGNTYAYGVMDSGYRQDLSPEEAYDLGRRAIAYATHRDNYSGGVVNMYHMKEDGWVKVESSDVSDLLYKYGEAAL
Method in brief: (§1)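 EL4 or PC-3 cells were exposed for 1.5 h to compound, DMSO vehicle, or 1 μM epoxomicin as positive control. Cells were washed in HBSS, lysed on ice for 1 h in non-denaturing NP-40/Triton buffer, and equal protein was resolved on 12% SDS-PAGE and blotted to PVDF. Blots were probed with subunit-specific antibodies and read by ECL. An upward band shift versus DMSO was scored as covalent modification.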

[8] = target: T3, Proteasome subunit beta type-5 (Mus musculus) (UniProt O55234); experiment: Binding affinity to LMPX/[…] in mouse EL4 cells at 10 uM after 1.5 hrs by Western blotting; format: cell-based; method in brief: as §1
T3 sequence (whole entry): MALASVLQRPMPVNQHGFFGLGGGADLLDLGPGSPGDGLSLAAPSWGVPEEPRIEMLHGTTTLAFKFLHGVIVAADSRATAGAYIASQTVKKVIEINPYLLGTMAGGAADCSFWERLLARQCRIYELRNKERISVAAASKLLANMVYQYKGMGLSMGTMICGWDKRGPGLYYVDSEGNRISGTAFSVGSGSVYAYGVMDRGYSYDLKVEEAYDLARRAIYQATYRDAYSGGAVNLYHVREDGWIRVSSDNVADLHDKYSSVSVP

[9] = target: T4, Proteasome subunit beta type-6 (Mus musculus) (UniProt Q60692); experiment: Binding affinity to LMPY/beta1 in mouse EL4 cells at 10 uM after 1.5 hrs by Western blotting; format: cell-based; method in brief: as §1
T4 sequence (whole entry): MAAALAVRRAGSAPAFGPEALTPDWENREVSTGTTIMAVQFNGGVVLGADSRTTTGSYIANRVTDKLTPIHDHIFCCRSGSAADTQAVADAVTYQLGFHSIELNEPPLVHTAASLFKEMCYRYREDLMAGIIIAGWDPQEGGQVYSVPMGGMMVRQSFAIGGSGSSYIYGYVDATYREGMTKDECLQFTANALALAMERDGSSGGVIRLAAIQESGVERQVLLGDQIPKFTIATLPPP

[10] = target: T5, Proteasome Macropain subunit MB1 (Homo sapiens) (UniProt P28074); experiment: Binding affinity to LMPX/[…] in human PC3 cells at 10 to 20 uM after 1.5 hrs by Western blotting; format: cell-based; details: PC-3; method in brief: as §1
T5 sequence (whole entry): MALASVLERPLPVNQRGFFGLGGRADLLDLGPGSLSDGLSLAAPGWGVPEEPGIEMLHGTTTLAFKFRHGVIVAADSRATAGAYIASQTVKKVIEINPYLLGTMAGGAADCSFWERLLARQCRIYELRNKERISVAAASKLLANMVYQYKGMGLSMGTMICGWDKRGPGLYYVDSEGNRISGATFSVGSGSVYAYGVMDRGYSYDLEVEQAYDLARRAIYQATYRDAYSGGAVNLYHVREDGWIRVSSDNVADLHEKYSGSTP

[11] = target: T6, Proteasome subunit beta type-9 (Mus musculus) (UniProt P28076); experiment: Binding affinity to LMP2/beta1i in mouse EL4 cells at 1 uM after 1.5 hrs by Western blotting; format: cell-based; method in brief: as §1
T6 sequence (whole entry): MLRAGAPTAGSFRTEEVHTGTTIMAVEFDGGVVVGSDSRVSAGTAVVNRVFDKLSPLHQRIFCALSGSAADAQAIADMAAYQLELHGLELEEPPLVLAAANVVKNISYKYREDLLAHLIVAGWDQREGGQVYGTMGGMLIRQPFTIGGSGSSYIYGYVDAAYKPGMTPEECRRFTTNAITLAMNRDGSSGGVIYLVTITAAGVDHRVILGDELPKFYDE

[12] = target: T7, Proteasome subunit beta type-6 (Homo sapiens) (UniProt P28072); experiment: Binding affinity to LMPY/beta1 in human PC3 cells at 10 to 20 uM after 1.5 hrs by Western blotting; format: cell-based; details: PC-3; method in brief: as §1
T7 sequence (whole entry): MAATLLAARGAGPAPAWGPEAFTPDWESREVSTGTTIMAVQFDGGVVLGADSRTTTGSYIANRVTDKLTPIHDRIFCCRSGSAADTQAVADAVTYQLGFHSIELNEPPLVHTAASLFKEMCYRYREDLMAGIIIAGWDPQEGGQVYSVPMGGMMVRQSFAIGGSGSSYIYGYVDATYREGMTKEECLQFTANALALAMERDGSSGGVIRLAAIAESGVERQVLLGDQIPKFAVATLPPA

[13] = target: T8, Proteasome subunit beta type-8 (Homo sapiens) (UniProt P28062); experiment: Binding affinity to LMP7/beta5i in human PC3 cells at 10 to 20 uM after 1.5 hrs by Western blotting; format: cell-based; details: PC-3; method in brief: as §1
T8 sequence (whole entry): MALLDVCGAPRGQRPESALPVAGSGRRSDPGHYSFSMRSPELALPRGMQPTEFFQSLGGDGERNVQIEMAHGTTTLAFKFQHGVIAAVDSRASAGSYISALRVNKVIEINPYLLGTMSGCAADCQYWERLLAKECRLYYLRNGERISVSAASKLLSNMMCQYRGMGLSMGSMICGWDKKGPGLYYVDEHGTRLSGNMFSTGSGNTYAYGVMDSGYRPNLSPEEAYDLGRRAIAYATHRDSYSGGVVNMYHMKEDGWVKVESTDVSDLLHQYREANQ

[14] = target: T6, Proteasome subunit beta type-9 (Mus musculus); experiment: Binding affinity to LMP2/beta1i in mouse EL4 cells at 10 uM after 1.5 hrs by Western blotting; format: cell-based; method in brief: as §1
[15] = target: T1, Proteasome subunit beta type-9 (Homo sapiens); experiment: Binding affinity to LMP2/beta1i in human PC3 cells at 10 to 80 uM after 1.5 hrs by Western blotting; format: cell-based; details: PC-3; method in brief: as §1
[16] = target: T6, Proteasome subunit beta type-9 (Mus musculus); experiment: Binding affinity to LMP2/beta1i in mouse EL4 cells at 5 uM after 1.5 hrs by Western blotting; format: cell-based; method in brief: as §1

| Activity [1] | Activity [2] | Activity [3] | Activity [4] | Activity [5] | Activity [6] | Activity [7] | Activity [8] | Activity [9] | Activity [10] | Activity [11] | Activity [12] | Activity [13] | Activity [14] | Activity [15] | Activity [16] | Structure (SMILES) |
| --- | --- | --- | --- | --- | --- | --- | --- | --- | --- | --- | --- | --- | --- | --- | --- | --- |
| Active | inactive | inactive | inactive | inactive | inactive | – | – | – | – | – | – | – | – | – | – | CCCCCCC(=O)N[C@@H](CCCCNC(=O)CCCCCNC(=O)COc1ccc(/C=C/c2ccc3n2[B-](F)(F)[N+]2=C(c4ccc[nH]4)C=CC2=C3)cc1)C(=O)N[C@@H](CC(C)C)C(=O)[C@@]1(CO[Si](C)(C)C(C)(C)C)CO1 |
| – | – | – | – | – | – | inactive | inactive | inactive | inactive | inactive | inactive | inactive | Active | Active | Active | CCCCCCC(=O)N[C@@H](CCCCNC(=O)OCc1ccccc1)C(=O)N[C@@H](CC(C)C)C(=O)[C@@]1(CO[Si](C)(C)C(C)(C)C)CO1 |
